≈ marks a conversion by molar mass, not a printed value.
Legend:
Escherichia coli [1] = test: Antibacterial activity against Escherichia coli B/r after 24 hrs by NCCLS method; format: functional
Method in brief: (§1)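 MIC taken as the lowest agent concentration preventing visible bacterial growth after 24 h incubation at 37 °C.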

Bacillus anthracis = test: Antibacterial activity against Bacillus anthracis Sterne after 24 hrs by NCCLS method; format: functional
Micrococcus luteus = test: Antibacterial activity against Micrococcus luteus WT after 24 hrs by NCCLS method; format: functional; method in brief: as §1
Pseudomonas aeruginosa = test: Antibacterial activity against Pseudomonas aeruginosa H45006 after 24 hrs by NCCLS method; format: functional; conditions: H45006, 24 h; method in brief: as §1
[2] = Inhibition of Escherichia coli M15 DXR
Escherichia coli [3] = test: Inhibition of Escherichia coli M15 DXR at 100 uM
[4] = Cytotoxicity against human BEAS2B cells after 24 hrs by MTS assay; format: cell-based; conditions: BEAS-2B
[5] = Cytotoxicity against human WI38 cells after 24 hrs by MTS assay; format: cell-based; conditions: WI-38, 24 h

Structure (SMILES): O=CN(O)CCCP(=O)(O)O [FOSMIDOMYCIN]
- MIC (Escherichia coli [1]): 10 µM (≈ 1.83 µg/mL)
- MIC (Bacillus anthracis): 100 µM (≈ 18.3 µg/mL)
- MIC (Micrococcus luteus): > 1000 µM
- MIC (Pseudomonas aeruginosa): 20 µM (≈ 3.66 µg/mL)
- IC50 [2]: 0.08 µM

Structure (SMILES): O=c1ccn(O)c(=O)n1Cc1ccccc1
- inhibition (Escherichia coli [3]): 0%

Structure (SMILES): CC1(C)S[C@@H]2[C@H](NC(=O)[C@H](N)c3ccccc3)C(=O)N2[C@H]1C(=O)O [AMPICILLIN]
- MIC (Escherichia coli [1]): 5 µM (≈ 1.75 µg/mL)
- MIC (Bacillus anthracis): 0.1 µM (≈ 0.0349 µg/mL)
- MIC (Micrococcus luteus): 1 µM (≈ 0.349 µg/mL)
- MIC (Pseudomonas aeruginosa): 500 µM (≈ 175 µg/mL)

Structure (SMILES): Oc1ccc(-c2ccccc2)cc1O
- MIC (Escherichia coli [1]): 500 µM (≈ 93.1 µg/mL)
- MIC (Bacillus anthracis): 200 µM (≈ 37.2 µg/mL)
- MIC (Micrococcus luteus): 200 µM (≈ 37.2 µg/mL)
- MIC (Pseudomonas aeruginosa): 200 µM (≈ 37.2 µg/mL)

Structure (SMILES): Oc1ccc(Cc2ccccc2)cc1O
- MIC (Escherichia coli [1]): 1000 µM (≈ 200 µg/mL)
- MIC (Bacillus anthracis): 200 µM (≈ 40 µg/mL)
- MIC (Micrococcus luteus): 200 µM (≈ 40 µg/mL)
- MIC (Pseudomonas aeruginosa): 200 µM (≈ 40 µg/mL)
- IC50 [2]: 22.4 µM

Structure (SMILES): NC[C@H]1O[C@H](O[C@H]2[C@H](O)[C@@H](O[C@H]3O[C@H](CO)[C@@H](O)[C@H](N)[C@H]3O)[C@H](N)C[C@@H]2N)[C@H](O)[C@@H](O)[C@@H]1O [KANAMYCIN]
- MIC (Escherichia coli [1]): 10 µM (≈ 4.85 µg/mL)
- MIC (Bacillus anthracis): 5 µM (≈ 2.42 µg/mL)
- MIC (Micrococcus luteus): 20 µM (≈ 9.69 µg/mL)
- MIC (Pseudomonas aeruginosa): 200 µM (≈ 96.9 µg/mL)

Structure (SMILES): O=c1cc(Cc2ccccc2)occ1O
- inhibition (Escherichia coli [3]): 0%

Structure (SMILES): O=c1n(O)ccn1Cc1ccccc1
- inhibition (Escherichia coli [3]): 19%

Structure (SMILES): O=P(O)(O)CCc1ccc(O)c(O)c1
- MIC (Escherichia coli [1]): > 1000 µM
- MIC (Bacillus anthracis): 1000 µM (≈ 218 µg/mL)
- MIC (Micrococcus luteus): > 1000 µM
- MIC (Pseudomonas aeruginosa): 1000 µM (≈ 218 µg/mL)

Structure (SMILES): O=C(O)c1cc(-c2ccccc2)ccc1O
- inhibition (Escherichia coli [3]): 0%

Structure (SMILES): O=c1cc(Cc2ccccc2)[nH]cc1O
- inhibition (Escherichia coli [3]): 0%

Structure (SMILES): O=C(O)CCc1ccc(O)c(O)c1
- inhibition (Escherichia coli [3]): 26.2%

Structure (SMILES): Oc1cnc(Cc2ccccc2)nc1O
- inhibition (Escherichia coli [3]): 30%

Structure (SMILES): O=c1ccc(-c2ccccc2)cn1O [1-HYDROXY-5-PHENYLPYRIDIN-2(1H)-ONE]
- MIC (Escherichia coli [1]): 100 µM (≈ 18.7 µg/mL)
- MIC (Bacillus anthracis): 20 µM (≈ 3.74 µg/mL)
- IC50 [4]: > 300 µM
- IC50 [5]: > 300 µM
- MIC (Micrococcus luteus): 100 µM (≈ 18.7 µg/mL)
- MIC (Pseudomonas aeruginosa): 50 µM (≈ 9.36 µg/mL)
- IC50 [2]: 1.4 µM

Structure (SMILES): Oc1ccc(-c2ccccc2)cn1
- IC50 [2]: 75 µM

Structure (SMILES): Nc1cc(-c2ccccc2)ccc1O
- inhibition (Escherichia coli [3]): 0%

Structure (SMILES): [O-][n+]1cccc(-c2ccccc2)c1
- inhibition (Escherichia coli [3]): 0%

Structure (SMILES): O=C(Cc1ccccc1)NO
- inhibition (Escherichia coli [3]): 26%

Source: ChEMBL document CHEMBL1154689, “Coordination chemistry based approach to lipophilic inhibitors of 1-deoxy-D-xylulose-5-phosphate reductoisomerase” (J Med Chem, 2009)
